Experiment [1] addresses T1, RNA-directed RNA polymerase (Hepacivirus hominis, UniProt O39930). Put plainly: Inhibition of HCV 1a NS5B RNA polymerase.
For experiment [2], the target named is T1, RNA-directed RNA polymerase. Nature of the experiment: Inhibition of HCV 1b NS5B RNA polymerase. Also on record: species or system Hepatitis C virus subtype 1b.
The test system of experiment [3] is Hepatitis C virus. Put plainly: Inhibition of HCV 1b replication in presence of 40% human serum. In kind it is functional, organism-based, Hepatitis C virus subtype 1b. Summed up:
(§1)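 Genotype 1b HCV replicon cell culture assay. The medium held 5% fetal calf serum […] and 40% human serum […]. EC50 is the mean of at least two independent determinations, standard deviation ±10%.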

For experiment [4], the system named is Hepatitis C virus. Put plainly: Inhibition of HCV 1b replication in presence of 5% fetal calf serum. In kind it is functional, organism-based, Hepatitis C virus subtype 1b. Summed up:
as §1

T1 sequence (O39930 whole entry): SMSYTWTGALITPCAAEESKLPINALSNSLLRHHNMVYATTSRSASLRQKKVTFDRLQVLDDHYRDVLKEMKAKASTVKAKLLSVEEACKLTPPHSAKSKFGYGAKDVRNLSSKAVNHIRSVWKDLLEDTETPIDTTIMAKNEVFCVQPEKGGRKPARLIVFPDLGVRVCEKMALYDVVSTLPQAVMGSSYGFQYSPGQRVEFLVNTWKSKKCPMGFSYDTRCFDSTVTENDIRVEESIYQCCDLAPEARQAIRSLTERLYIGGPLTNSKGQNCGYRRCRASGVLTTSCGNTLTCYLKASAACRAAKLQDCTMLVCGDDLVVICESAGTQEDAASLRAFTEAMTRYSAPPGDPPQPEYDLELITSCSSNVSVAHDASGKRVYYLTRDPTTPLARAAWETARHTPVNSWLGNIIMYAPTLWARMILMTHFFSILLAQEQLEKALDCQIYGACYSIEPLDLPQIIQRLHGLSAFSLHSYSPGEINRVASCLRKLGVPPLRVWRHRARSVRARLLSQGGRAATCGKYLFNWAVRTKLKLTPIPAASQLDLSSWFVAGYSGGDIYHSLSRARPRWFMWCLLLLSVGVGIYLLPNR

Take `COC(=O)c1ccccc1NS(=O)(=O)Nc1ccc2c(c1)S(=O)(=O)NC(c1c(O)c3cccnc3n(CCC(C)C)c1=O)=N2`: in experiment [1], the IC50 (in general, the midpoint of a concentration-inhibition curve) stood at 129 nM.

In experiment [1], `CC(C)CCn1c(=O)c(C2=Nc3ccc(NS(=O)(=O)Nc4ccc(C(N)=O)cc4)cc3S(=O)(=O)N2)c(O)c2cccnc21` showed an IC50 of 18 nM.

With `NS(=O)(=O)Nc1ccc2c(c1)S(=O)(=O)NC(c1c(O)c3ccccc3n(NC3CCC3)c1=O)=N2`, the figures for the IC50 in experiment [2] and in experiment [1] were 0.4 nM and 5.2 nM, respectively. Further, the EC50 (commonly the concentration that produces a half-maximal response) in experiment [3] came out at 81 nM; in experiment [4], 3 nM.

In the case of `C=CCOC(=O)NS(=O)(=O)Nc1ccc2c(c1)S(=O)(=O)N=C(c1c(O)c3cccnc3n(CCC(C)C)c1=O)N2`, it took 88 nM to reach half-maximal inhibition in experiment [1] (IC50).

The compound `CC(C)CCn1c(=O)c(C2=Nc3ccc(NS(=O)(=O)NCCN)cc3S(=O)(=O)N2)c(O)c2cccnc21` showed an IC50 in experiment [1] of 10 nM.

With `CC(C)CCn1c(=O)c(C2=Nc3ccc(NS(=O)(=O)NC(=O)OCCC#N)cc3S(=O)(=O)N2)c(O)c2cccnc21`, the IC50 in experiment [2] turned out to be 6.7 nM; in experiment [1], 35 nM. The EC50 in experiment [4] came to 98 nM.

Turning to `CC(C)CCn1c(=O)c(C2=NS(=O)(=O)c3cc(NS(=O)(=O)Nc4ccc(C(=O)O)cc4)ccc3N2)c(O)c2cccnc21`, it took 20 nM to reach half-maximal inhibition in experiment [1] (IC50).

For the compound `CNS(=O)(=O)Nc1ccc2c(c1)S(=O)(=O)NC(c1c(O)c3ccccc3n(NC3CCC3)c1=O)=N2`, the EC50 in experiment [3] was 420 nM; in experiment [4], 11 nM. This compound showed a half-maximal inhibitory concentration (IC50) in experiment [1] of 8.7 nM.

As for `CC(C)CCn1c(=O)c(C2=Nc3ccc(NS(=O)(=O)NCCO)cc3S(=O)(=O)N2)c(O)c2cccnc21`, the midpoint of inhibition in experiment [1], the IC50, lay at 107 nM.

Regarding `COc1ccc(CNS(=O)(=O)Nc2ccc3c(c2)S(=O)(=O)N=C(c2c(O)c4cccnc4n(CCC(C)C)c2=O)N3)cc1`, in experiment [1], half-maximal inhibition (IC50) required 10 nM.

`CC(C)CCn1c(=O)c(C2=Nc3ccc(NS(=O)(=O)NC4CCCC4)cc3S(=O)(=O)N2)c(O)c2cccnc21`: the IC50 in experiment [1] was found to be 39 nM.

Regarding `C#CCOC(=O)NS(=O)(=O)Nc1ccc2c(c1)S(=O)(=O)N=C(c1c(O)c3cccnc3n(CCC(C)C)c1=O)N2`, in experiment [1], the IC50 was 72 nM.

Regarding `CC(C)CCn1c(=O)c(C2=NS(=O)(=O)c3cc(NS(=O)(=O)N(C)C(=O)OCc4ccccc4)ccc3N2)c(O)c2cccnc21`, it took 121 nM to reach half-maximal inhibition in experiment [1] (IC50).

The compound `CC(C)CCn1c(=O)c(C2=NS(=O)(=O)c3cc(NS(=O)(=O)Nc4cccc(C(=O)NCC(N)=O)c4)ccc3N2)c(O)c2cccnc21` had an IC50 in experiment [1] of 43 nM.

For the compound `CC(C)CCn1c(=O)c(C2=Nc3ccc(NS(=O)(=O)Nc4ccccc4)cc3S(=O)(=O)N2)c(O)c2cccnc21`, in experiment [1], inhibition was half-maximal at 41 nM (IC50).

As to `CNS(=O)(=O)Nc1ccc2c(c1)S(=O)(=O)NC(c1c(O)c3cccnc3n(CCC(C)C)c1=O)=N2`, in experiment [1], the IC50 was found to be 14 nM.

With `CNC(=O)c1ccc(NS(=O)(=O)Nc2ccc3c(c2)S(=O)(=O)N=C(c2c(O)c4cccnc4n(CCC(C)C)c2=O)N3)cc1`, in experiment [1], the half-inhibitory concentration (IC50) was found to be 43 nM.

On to `CCOC(=O)COC(=O)NS(=O)(=O)Nc1ccc2c(c1)S(=O)(=O)NC(c1c(O)c3cccnc3n(CCC(C)C)c1=O)=N2`, for which inhibition in experiment [1] was half-maximal at 61 nM (IC50).

Turning to `CC(C)CCn1c(=O)c(C2=Nc3ccc(NS(=O)(=O)NC(=O)OCCCl)cc3S(=O)(=O)N2)c(O)c2cccnc21`, the IC50 in experiment [1] was determined as 189 nM.

On to `CC(C)CCn1c(=O)c(C2=Nc3ccc(NS(=O)(=O)NC(=O)OCCOCc4ccccc4)cc3S(=O)(=O)N2)c(O)c2cccnc21`, for which the IC50 in experiment [1] is 96 nM.

With `CC(C)CCn1c(=O)c(C2=NS(=O)(=O)c3cc(NS(C)(=O)=O)ccc3N2)c(O)c2cccnc21`, the 50% inhibitory concentration (IC50) worked out at 6 nM in experiment [2] and 2.4 nM in experiment [1].

Regarding `CC(C)CCn1c(=O)c(C2=NS(=O)(=O)c3cc(NS(=O)(=O)NCc4ccccc4)ccc3N2)c(O)c2cccnc21`, the 50% inhibitory concentration (IC50) is 44 nM in experiment [2] and 5.5 nM in experiment [1]. In addition, in experiment [4], the EC50 is 398 nM.

In experiment [1], `CC(C)CCn1c(=O)c(C2=Nc3ccc(NS(=O)(=O)Nc4cccc(C(=O)O)c4)cc3S(=O)(=O)N2)c(O)c2cccnc21` showed an IC50 of 115 nM.

In experiment [1], `CCOC(=O)c1cccc(NS(=O)(=O)Nc2ccc3c(c2)S(=O)(=O)NC(c2c(O)c4cccnc4n(CCC(C)C)c2=O)=N3)c1` had an IC50 of 132 nM.

In the case of `CC(C)CCn1c(=O)c(C2=NS(=O)(=O)c3cc(NS(N)(=O)=O)ccc3N2)c(O)c2cccnc21`, the half-maximal inhibitory concentration (IC50) in experiment [2] stood at 2.8 nM; in experiment [1] it was 9 nM. Moreover, in experiment [4], the EC50 worked out at 17 nM.

`CC(C)CCn1c(=O)c(C2=NS(=O)(=O)c3cc(NS(=O)(=O)Nc4cccc(C(N)=O)c4)ccc3N2)c(O)c2cccnc21`: in experiment [1], half-maximal inhibition (IC50) was put at 43 nM.

In experiment [1], `COC(=O)NS(=O)(=O)Nc1ccc2c(c1)S(=O)(=O)N=C(c1c(O)c3cccnc3n(CCC(C)C)c1=O)N2` had a half-maximal inhibitory concentration (IC50) of 63 nM.

On to `CC(C)CCn1c(=O)c(C2=Nc3ccc(NS(=O)(=O)NC4CCCCC4)cc3S(=O)(=O)N2)c(O)c2cccnc21`, for which, in experiment [1], the IC50 was determined as 67 nM.

`COCCOC(=O)NS(=O)(=O)Nc1ccc2c(c1)S(=O)(=O)NC(c1c(O)c3cccnc3n(CCC(C)C)c1=O)=N2` came in with a concentration for half-maximal inhibition (IC50) in experiment [1] of 87 nM.

Turning to `CC(C)CCn1c(=O)c(C2=Nc3ccc(NS(=O)(=O)NCCc4ccccc4)cc3S(=O)(=O)N2)c(O)c2cccnc21`, the figures for the IC50 in experiment [2] and in experiment [1] were 37 nM and 18 nM, respectively. In addition, in experiment [4], the EC50 worked out at 1270 nM.

`CC(C)CCn1c(=O)c(C2=Nc3ccc(NS(=O)(=O)NC4CCNCC4)cc3S(=O)(=O)N2)c(O)c2cccnc21` came in with an IC50 in experiment [1] of 32 nM.

With `CC(C)CCn1c(=O)c(C2=Nc3ccc(NS(=O)(=O)NN4CCCC4)cc3S(=O)(=O)N2)c(O)c2cccnc21`, in experiment [1], half-maximal inhibition (IC50) required 27 nM.

On to `COC(=O)c1ccc(NS(=O)(=O)Nc2ccc3c(c2)S(=O)(=O)N=C(c2c(O)c4cccnc4n(CCC(C)C)c2=O)N3)cc1`, for which, in experiment [1], the midpoint of inhibition, the IC50, lay at 48 nM.

`CC(C)CCn1c(=O)c(C2=Nc3ccc(NS(=O)(=O)NC(=O)OCc4ccccc4)cc3S(=O)(=O)N2)c(O)c2cccnc21` showed a half-inhibitory concentration (IC50) in experiment [1] of 58 nM.

In turn, `COc1cccc(CNS(=O)(=O)Nc2ccc3c(c2)S(=O)(=O)NC(c2c(O)c4cccnc4n(CCC(C)C)c2=O)=N3)c1` showed an IC50 in experiment [1] of 15 nM.

Compound `CC(C)CCn1c(=O)c(C2=Nc3ccc(NS(=O)(=O)NC(=O)OCCN)cc3S(=O)(=O)N2)c(O)c2cccnc21` had an IC50 in experiment [1] of 21 nM.

With `COc1ccccc1CNS(=O)(=O)Nc1ccc2c(c1)S(=O)(=O)NC(c1c(O)c3cccnc3n(CCC(C)C)c1=O)=N2`, in experiment [1], 57 nM corresponded to half-maximal inhibition (IC50).

For `CC(C)CCn1c(=O)c(C2=Nc3ccc(NS(=O)(=O)NCCC(N)=O)cc3S(=O)(=O)N2)c(O)c2cccnc21`, 20 nM corresponded to half-maximal inhibition in experiment [1] (IC50).

The compound `CC(C)CCn1c(=O)c(C2=Nc3ccc(NS(=O)(=O)NC(=O)OCC(=O)O)cc3S(=O)(=O)N2)c(O)c2cccnc21` registered an IC50 in experiment [1] of 50 nM.

Take `CC(C)CCn1c(=O)c(C2=Nc3ccc(NS(=O)(=O)NCc4cccc([N+](=O)[O-])c4)cc3S(=O)(=O)N2)c(O)c2cccnc21`: the 50% inhibitory concentration (IC50) in experiment [1] worked out at 13 nM.

Values taken from ChEMBL document CHEMBL1138070, “Inhibitors of HCV NS5B polymerase: synthesis and structure-activity relationships of N-alkyl-4-hydroxyquinolon-3-yl-benzothiadiazine sulfamides” (Bioorg Med Chem Lett, 2006).
